Laboratory results from ChEMBL document CHEMBL1240482, “Synthesis and antiproliferative evaluation of certain indeno[1,2-c]quinoline derivatives. Part 2” (J Med Chem, 2010).
Active and inactive are the calls of the source. The calls are words filed in the database; no cut-off is given here.

Legend:
Detroit 551 [1] = test: Selectivity index, ratio of IC50 for human Detroit 551 cells to IC50 for human BT-483 cells; format: functional
Detroit 551 [2] = test: Selectivity index, ratio of IC50 for human Detroit 551 cells to IC50 for human PC3 cells; format: functional
DNA topoisomerase 1 = biological target: T1, DNA topoisomerase 1 (Homo sapiens, UniProt P11387); test: Inhibition of human topoisomerase 1 assessed as decrease in pBR322 mobility on agarose gel by electrophoresis
T1 sequence (P11387 whole entry): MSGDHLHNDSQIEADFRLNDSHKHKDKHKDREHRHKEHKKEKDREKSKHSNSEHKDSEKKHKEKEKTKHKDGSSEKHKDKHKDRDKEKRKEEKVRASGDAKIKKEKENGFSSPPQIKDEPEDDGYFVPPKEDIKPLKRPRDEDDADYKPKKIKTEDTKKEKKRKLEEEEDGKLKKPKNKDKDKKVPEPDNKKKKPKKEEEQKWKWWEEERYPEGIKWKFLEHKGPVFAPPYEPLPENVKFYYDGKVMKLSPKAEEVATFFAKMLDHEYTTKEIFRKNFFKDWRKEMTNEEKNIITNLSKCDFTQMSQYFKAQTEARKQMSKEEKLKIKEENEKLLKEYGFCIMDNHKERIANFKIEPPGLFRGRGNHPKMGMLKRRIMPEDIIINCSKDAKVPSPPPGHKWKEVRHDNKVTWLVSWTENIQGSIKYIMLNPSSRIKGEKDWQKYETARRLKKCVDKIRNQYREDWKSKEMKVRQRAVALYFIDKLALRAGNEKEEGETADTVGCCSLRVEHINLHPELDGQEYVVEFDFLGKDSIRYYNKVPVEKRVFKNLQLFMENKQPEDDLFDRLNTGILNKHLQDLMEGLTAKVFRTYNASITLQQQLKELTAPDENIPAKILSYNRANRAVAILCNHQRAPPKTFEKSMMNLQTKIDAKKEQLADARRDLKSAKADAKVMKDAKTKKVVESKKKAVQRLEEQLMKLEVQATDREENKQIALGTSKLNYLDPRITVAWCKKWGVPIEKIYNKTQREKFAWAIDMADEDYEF
Outline: (§1)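 Enzyme preincubated with compound before DNA addition; reaction run 30 min at 37 °C and stopped with SDS. Products resolved on 1% agarose, stained with ethidium bromide, quantified by densitometry.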

HeLa [3] = test: Selectivity index, ratio of IC50 for human Detroit 551 cells to IC50 for human HeLa cells; format: functional
[4] = Cytotoxicity against human SKHep cells after 48 hrs by MTT assay; format: functional
Outline: (§2)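 Cells grown in DMEM with 10% FBS at 37 °C and 5% CO2, seeded at 5 × 10^3 per well and allowed 24 h before drug. Serial dilutions from DMSO stocks applied for 48 h. MTT (2 mg/mL in PBS) added for 2 h, formazan dissolved in DMSO, absorbance read at 570 nm. GI50 interpolated by linear regression from at least three points in the 20-80% range; three independent experiments.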

PC-3 = test: Cytotoxicity against human PC3 cells after 48 hrs by MTT assay; format: functional; settings: PC-3, 48 h; outline: as §2
[5] = Cytotoxicity against human Detroit 551 cells after 48 hrs by MTT assay; format: cell-based; outline: as §2
[6] = biological target: T2, DNA topoisomerase 1 (Homo sapiens) (UniProt P11387); test: Inhibition of human topoisomerase 1 assessed as decrease in pBR322 mobility on agarose gel at 10 uM by electrophoresis; outline: as §1
T2 sequence (whole entry): T1 sequence (P11387 whole entry)

SAS [7] = test: Selectivity index, ratio of IC50 for human Detroit 551 cells to IC50 for human SAS cells; format: functional
HeLa [8] = test: Cytotoxicity against human HeLa cells after 48 hrs by MTT assay; format: functional; outline: as §2
A549 = test: Cytotoxicity against human A549 cells after 48 hrs by MTT assay; format: functional; settings: A549, 48 h; outline: as §2
[9] = Cytotoxicity against human BT-483 cells after 48 hrs by MTT assay; format: functional; settings: BT-483, 48 h; outline: as §2
Detroit 551 [10] = test: Selectivity index, ratio of IC50 for human Detroit 551 cells to IC50 for human A549 cells; format: functional
[11] = Inhibition of human topoisomerase 2 assessed as decrease in pBR322 mobility on agarose gel by electrophoresis; outline: as §1
Homo sapiens = species on record: Homo sapiens; test: Inhibition of human topoisomerase 2 assessed as decrease in pBR322 mobility on agarose gel at 10 uM by electrophoresis; outline: as §1
Nucleic Acid = test: Binding affinity to pBR322; format: nucleic-acid assay; settings: Escherichia coli
SAS [12] = test: Cytotoxicity against human SAS cells after 48 hrs by MTT assay; format: functional; outline: as §2
Detroit 551 [13] = test: Selectivity index, ratio of IC50 for human Detroit 551 cells to IC50 for human SKHep cells; format: functional

SMILES	RatioGI50 (Detroit 551 [1])	RatioGI50 (Detroit 551 [2])	IC50 (DNA topoisomerase 1)	RatioGI50 (HeLa [3])	GI50 [4]	GI50 (PC-3)	GI50 at 48 h [5]	inhibition [6]	RatioGI50 (SAS [7])	GI50 (HeLa [8]; read-out: GI50)	GI50 (HeLa [8]; read-out: pGI50 (converted))	GI50 (A549)	GI50 [9]	RatioGI50 (Detroit 551 [10])	IC50 [11]	inhibition (Homo sapiens)	Activity (Nucleic Acid)	GI50 (SAS [12])	RatioGI50 (Detroit 551 [13])
COc1ccc2c(c1)/C(=N\OCCN1CCCC1)c1c-2c(N2CCNCC2)nc2ccccc12	1.03	0.44	12.8 µM	2.58	0.68 µM	3.37 µM	1.47 µM	48%	0.6	0.57 µM	0.575 µM	0.5 µM	1.43 µM	4.63	6.44 µM	74%	Active	2.43 µM	2.16
COc1ccc2c(c1)/C(=N\OCCCN(C)C)c1c-2c(=O)[nH]c2ccccc12			> 100 µM				2.09 µM												
COc1ccc2c(c1)/C(=N\OCCN1CCOCC1)c1c-2c(O)nc2ccccc12			> 100 µM		10.4 µM	13.6 µM		0%		5.02 µM	5.01 µM	> 30 µM	6.04 µM		> 100 µM	0%		16.5 µM	
COc1cccc2c1C(=O)c1c(O)c3c(c(O)c1C2=O)C[C@@](O)(C(=O)CO)C[C@@H]3O[C@H]1C[C@H](N)[C@H](O)[C@H](C)O1 [DOXORUBICIN]								35%							1.9 µM	85%			
COc1ccc2c(c1)C(=O)c1c-2cnc2ccccc12			> 100 µM		> 30 µM	> 30 µM		0%		17.2 µM	17.4 µM	13.5 µM	> 30 µM		> 100 µM	0%		> 30 µM	
COc1ccc2c(c1)/C(=N\OCCCN(C)C)c1c-2c(O)nc2ccccc12	1.62	0.48		10.45	0.75 µM	4.35 µM		3%	0.67	0.2 µM	0.2 µM	0.63 µM	1.29 µM	3.32	7.14 µM	77%	Active	3.1 µM	2.79
COc1ccc2c(c1)/C(=N\O)c1c-2cnc2ccccc12					8.42 µM	> 30 µM				11.4 µM	11.5 µM	> 30 µM	> 30 µM					> 30 µM	
CC[C@@]1(O)C(=O)OCc2c1cc1n(c2=O)Cc2cc3ccccc3nc2-1 [CAMPTOTHECIN]							0.99 µM			0.08 µM			1.03 µM		> 100 µM	0%			
COc1ccc2c(c1)/C(=N\OCCN1CCCCC1)c1c-2c(N2CCNCC2)nc2ccccc12	0.57	0.41	11.5 µM	2.95			2.3 µM	45%	0.4		0.776 µM		4.03 µM	2.64	8 µM	68%	Active		1.46
